For orientation: inhibition means the percentage by which the read-out fell short of the control. The IC50 is the point on the concentration scale where inhibition reaches its midpoint.

Consider one compound from ChEMBL document CHEMBL4130443, “Targeting breast cancer stem cells by novel HDAC3-selective inhibitors” (Eur J Med Chem, 2017).

Data set [1] concerns the target Histone deacetylase 4 (Homo sapiens) (UniProt P56524). In words: Inhibition of human HDAC4 at 1 uM using Boc-Lys(trifluoroacetyl)-AMC substrate. Put shortly:
(§1)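 Isoform profiling run by a commercial vendor with compounds at 1 µM. Values are percent inhibition, each the average of two determinations.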

For data set [2], the system named is MDA-MB-231. In words: Inhibition of mammosphere formation of human MDA-MB-231 cells incubated for 7 days. Particulars: MDA-MB-231, 168 h.
Data set [3] has as its system MDA-MB-231. In words: Growth inhibition of human MDA-MB-231 cells incubated for 48 to 72 hrs by crystal violet staining based assay. The class given is functional, cell-based. Summed up: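 Cells plated at 5000/well and left overnight, then treated in 5% FBS for 24, 48 and 72 h. Washed with PBS, stained 20 min with 0.5% crystal violet in 20% methanol, stain solubilized in 2% SDS, absorbance read at 550. Growth inhibition calculated as (1-Nt/Nc) x 100 against vehicle wells. N = 6.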

Data set [4] has as its target Histone deacetylase 3/Nuclear receptor corepressor 2 (HDAC3/NCoR2) (Homo sapiens) (UniProt O15379+Q9Y618). Description: Inhibition of human HDAC3/NCOR2 at 1 uM using p53 (379 to 382 residues) derived fluorogenic peptide RHKKAc. The class given is protein-complex assay. Summed up: as §1
Data set [5] has as its target Histone deacetylase 3 (Homo sapiens) (UniProt O15379). In words: Inhibition of HDAC3 in human MDA-MB-231 cells assessed as increase in histone H3 acetylation at 0.5 to 5 uM by immunoblotting. The class given is cell-based. Put shortly:
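Monolayer cells treated in 5% FBS at graded concentrations. Lysed in SDS/EDTA/Tris pH 8.1 buffer, equal protein immunoblotted with primary antibodies 1:1000 overnight at 4°C. Detected by ECL for phospho-Akt, β-catenin and histone H3 pan/H3K9 acetylation.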

The subject of data set [6] is MDA-MB-231. Description: Inhibition of tumorogenicity of human MDA-MB-231 cells xenografted in NOD/SCID mouse injected with cells pretreated with 5 uM compound for 48 hrs assessed as reduction in tumor incidence at 100 mg/kg, po dosed via gavage once daily starting on day 2 post injection and continuing through day 12. In kind it is functional, organism-based. Put shortly: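 Cells pretreated 48 h with 5 µM compound or DMSO, trypsinized and injected at 50,000 cells/0.1 ml in 50% Matrigel into the left 4th inguinal mammary fat pad of female NOD/SCID mice (N = 10 per group). Dosed 100 mg/kg by oral gavage once daily in 0.5% methylcellulose/0.1% Tween 80 in water. Caliper volume = (width² x length) x 0.52. Incidence by log-rank test, volume at day 27 by t-test.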

The test system of data set [7] is MDA-MB-231. In words: Cytotoxicity in human MDA-MB-231 cells assessed as reduction in cell viability incubated for 24 to 72 hrs by MTT assay. The class given is functional, cell-based. Put shortly: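 MDA-MB-231 seeded 5,000 cells/well with 10% FBS, left overnight, then exposed to agents in 5% FBS for 24, 48 and 72 h. MTT added for 1 h, dye dissolved in DMSO, absorbance at 560 nm. Viability given as percent of the matching vehicle-treated control. N = 6.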
(In general: Formazan colour is commonly taken as a measure of viable cells.)

The target in data set [8] is Histone deacetylase 1 (Homo sapiens, UniProt Q13547). In words: Inhibition of human HDAC1 using p53 (379 to 382 residues) derived fluorogenic peptide RHKKAc.
Sequence of Histone deacetylase 1 (Q13547 whole entry, the tested form may be a part): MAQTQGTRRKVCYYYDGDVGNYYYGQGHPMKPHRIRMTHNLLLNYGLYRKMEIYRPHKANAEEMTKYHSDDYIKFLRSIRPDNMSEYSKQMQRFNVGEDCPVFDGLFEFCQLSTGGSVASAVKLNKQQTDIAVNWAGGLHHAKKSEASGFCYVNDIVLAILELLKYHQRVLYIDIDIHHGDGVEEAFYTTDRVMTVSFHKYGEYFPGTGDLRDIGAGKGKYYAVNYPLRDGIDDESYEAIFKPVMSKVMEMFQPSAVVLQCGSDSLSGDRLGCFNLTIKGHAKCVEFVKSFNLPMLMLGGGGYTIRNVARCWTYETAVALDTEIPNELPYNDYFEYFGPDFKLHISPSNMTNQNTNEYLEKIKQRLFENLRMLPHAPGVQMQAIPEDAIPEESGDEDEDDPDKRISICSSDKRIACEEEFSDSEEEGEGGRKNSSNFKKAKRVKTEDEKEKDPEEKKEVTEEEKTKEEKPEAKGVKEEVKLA
Data set [9] addresses Histone deacetylase 2 (Homo sapiens, UniProt Q92769). In words: Inhibition of human HDAC2 at 1 uM using p53 (379 to 382 residues) derived fluorogenic peptide RHKKAc. Summed up: as §1
Data set [10] concerns the target Histone deacetylase 5 (Homo sapiens) (UniProt Q9UQL6). Description: Inhibition of human HDAC5 at 1 uM using Boc-Lys(trifluoroacetyl)-AMC substrate. Summed up:
as §1

Data set [11] has as its target T1, Protein deacetylase HDAC6 (Homo sapiens) (UniProt Q9UBN7).
T1 sequence (whole entry): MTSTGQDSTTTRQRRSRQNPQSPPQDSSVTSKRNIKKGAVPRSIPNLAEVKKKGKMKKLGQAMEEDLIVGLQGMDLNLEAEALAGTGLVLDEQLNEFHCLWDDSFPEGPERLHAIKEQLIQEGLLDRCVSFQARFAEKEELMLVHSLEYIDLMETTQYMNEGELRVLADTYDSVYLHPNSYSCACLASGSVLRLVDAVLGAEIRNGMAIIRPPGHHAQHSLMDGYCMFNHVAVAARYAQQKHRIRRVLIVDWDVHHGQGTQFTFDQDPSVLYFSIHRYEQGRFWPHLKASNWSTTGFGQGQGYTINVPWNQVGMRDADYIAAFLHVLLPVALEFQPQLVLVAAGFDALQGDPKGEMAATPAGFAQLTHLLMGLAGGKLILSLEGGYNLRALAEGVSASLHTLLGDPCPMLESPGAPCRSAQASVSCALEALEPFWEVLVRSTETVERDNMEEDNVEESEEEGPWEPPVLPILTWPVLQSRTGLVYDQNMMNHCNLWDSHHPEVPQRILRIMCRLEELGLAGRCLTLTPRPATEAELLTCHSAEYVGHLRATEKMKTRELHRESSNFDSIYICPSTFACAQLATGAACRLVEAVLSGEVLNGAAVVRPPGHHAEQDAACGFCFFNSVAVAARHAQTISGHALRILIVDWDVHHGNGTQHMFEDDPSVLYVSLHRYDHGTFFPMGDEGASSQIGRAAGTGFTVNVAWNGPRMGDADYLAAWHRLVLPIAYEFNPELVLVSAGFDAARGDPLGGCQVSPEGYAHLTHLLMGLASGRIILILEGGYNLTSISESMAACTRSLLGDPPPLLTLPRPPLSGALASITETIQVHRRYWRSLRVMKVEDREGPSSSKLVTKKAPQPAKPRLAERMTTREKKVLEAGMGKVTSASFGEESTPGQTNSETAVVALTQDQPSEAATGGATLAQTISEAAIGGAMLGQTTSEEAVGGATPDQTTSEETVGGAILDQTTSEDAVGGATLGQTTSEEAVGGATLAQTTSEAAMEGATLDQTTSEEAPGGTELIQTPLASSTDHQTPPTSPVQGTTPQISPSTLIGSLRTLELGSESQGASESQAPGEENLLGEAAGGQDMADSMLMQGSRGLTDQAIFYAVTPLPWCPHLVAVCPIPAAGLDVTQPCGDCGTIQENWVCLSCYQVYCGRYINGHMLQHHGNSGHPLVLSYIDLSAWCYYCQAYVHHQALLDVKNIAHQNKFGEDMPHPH
Description: Inhibition of human HDAC6 at 1 uM using p53 (379 to 382 residues) derived fluorogenic peptide RHKKAc. Put shortly: as §1

Data set [12] concerns MDA-MB-231. In words: Effect on beta-catenin mRNA expression in human MDA-MB-231 cells at 0.5 to 5 uM by RT-PCR method. Particulars: mda-mb-231, 5 µM. In kind it is cell-based. Put shortly:
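Monolayer cells treated at graded concentrations. Total RNA isolated with TRIzol. β-catenin mRNA assessed by RT-PCR with β-actin as reference.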

Data set [13] relates to MDA-MB-231. In words: Inhibition of cancer stem cell subpopulation of human MDA-MB-231 cells assessed as CD44+/CD24low subpopulation level at 0.1 to 5 uM by flow cytometry. The class given is functional, cell-based. Summed up:
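Cells exposed to DMSO or compound at graded concentrations, then harvested and washed in stain buffer. Stained with FITC- or phycoerythrin-conjugated anti-CD44 and anti-CD24 for 30 min on ice in the dark, resuspended in PBS, and CD44+/CD24low fraction read by flow cytometry.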
In general terms: Flow cytometry measures light scatter and fluorescence of single cells or particles in a stream.

Activity calls are given as the source filed them. The rule behind the calls is not given here.

Sequence of Histone deacetylase 5 (Homo sapiens) (Q9UQL6 whole entry): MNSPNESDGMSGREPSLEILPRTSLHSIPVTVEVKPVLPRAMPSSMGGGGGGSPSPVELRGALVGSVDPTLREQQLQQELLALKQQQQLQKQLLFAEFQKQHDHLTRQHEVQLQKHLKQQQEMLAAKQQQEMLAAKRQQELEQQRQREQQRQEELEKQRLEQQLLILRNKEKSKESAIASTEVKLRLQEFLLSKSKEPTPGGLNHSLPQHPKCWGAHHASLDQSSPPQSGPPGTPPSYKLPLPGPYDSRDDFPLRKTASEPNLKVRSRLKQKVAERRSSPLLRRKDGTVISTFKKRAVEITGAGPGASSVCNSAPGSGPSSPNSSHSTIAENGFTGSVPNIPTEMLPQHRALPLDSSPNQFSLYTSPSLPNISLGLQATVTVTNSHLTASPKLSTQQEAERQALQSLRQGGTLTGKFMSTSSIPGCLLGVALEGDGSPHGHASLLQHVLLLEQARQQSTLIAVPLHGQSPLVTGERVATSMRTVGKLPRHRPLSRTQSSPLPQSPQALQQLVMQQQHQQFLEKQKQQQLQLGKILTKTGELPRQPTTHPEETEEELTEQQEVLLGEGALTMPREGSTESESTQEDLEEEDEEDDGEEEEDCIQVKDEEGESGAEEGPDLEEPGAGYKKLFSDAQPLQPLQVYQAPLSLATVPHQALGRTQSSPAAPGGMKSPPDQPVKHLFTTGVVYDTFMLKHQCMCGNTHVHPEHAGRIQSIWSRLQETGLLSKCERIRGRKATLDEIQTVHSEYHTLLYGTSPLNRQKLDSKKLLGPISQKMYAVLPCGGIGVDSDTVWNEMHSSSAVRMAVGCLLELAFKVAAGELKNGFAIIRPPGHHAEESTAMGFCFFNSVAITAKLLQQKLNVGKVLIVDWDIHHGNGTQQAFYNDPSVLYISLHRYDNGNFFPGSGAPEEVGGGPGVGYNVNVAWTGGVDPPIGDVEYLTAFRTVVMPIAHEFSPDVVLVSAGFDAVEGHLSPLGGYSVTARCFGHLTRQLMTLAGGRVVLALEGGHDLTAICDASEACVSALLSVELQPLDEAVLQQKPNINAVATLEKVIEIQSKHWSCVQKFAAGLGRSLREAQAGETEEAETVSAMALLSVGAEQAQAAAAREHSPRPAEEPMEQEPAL
Sequence of Histone deacetylase 3 (Homo sapiens) (O15379 whole entry): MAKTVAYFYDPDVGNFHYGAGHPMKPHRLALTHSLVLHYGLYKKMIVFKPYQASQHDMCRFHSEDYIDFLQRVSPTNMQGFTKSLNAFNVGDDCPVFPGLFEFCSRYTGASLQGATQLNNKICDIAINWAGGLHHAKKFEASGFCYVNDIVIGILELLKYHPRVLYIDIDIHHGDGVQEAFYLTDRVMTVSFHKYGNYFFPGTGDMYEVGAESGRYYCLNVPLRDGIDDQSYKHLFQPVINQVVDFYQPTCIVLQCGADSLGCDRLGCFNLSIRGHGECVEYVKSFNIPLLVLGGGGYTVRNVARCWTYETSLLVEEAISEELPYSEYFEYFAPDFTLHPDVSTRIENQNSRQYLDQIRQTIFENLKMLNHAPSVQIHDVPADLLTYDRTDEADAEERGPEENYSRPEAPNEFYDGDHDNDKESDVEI
Sequence of Histone deacetylase 4 (Homo sapiens) (P56524 whole entry, canonical isoform): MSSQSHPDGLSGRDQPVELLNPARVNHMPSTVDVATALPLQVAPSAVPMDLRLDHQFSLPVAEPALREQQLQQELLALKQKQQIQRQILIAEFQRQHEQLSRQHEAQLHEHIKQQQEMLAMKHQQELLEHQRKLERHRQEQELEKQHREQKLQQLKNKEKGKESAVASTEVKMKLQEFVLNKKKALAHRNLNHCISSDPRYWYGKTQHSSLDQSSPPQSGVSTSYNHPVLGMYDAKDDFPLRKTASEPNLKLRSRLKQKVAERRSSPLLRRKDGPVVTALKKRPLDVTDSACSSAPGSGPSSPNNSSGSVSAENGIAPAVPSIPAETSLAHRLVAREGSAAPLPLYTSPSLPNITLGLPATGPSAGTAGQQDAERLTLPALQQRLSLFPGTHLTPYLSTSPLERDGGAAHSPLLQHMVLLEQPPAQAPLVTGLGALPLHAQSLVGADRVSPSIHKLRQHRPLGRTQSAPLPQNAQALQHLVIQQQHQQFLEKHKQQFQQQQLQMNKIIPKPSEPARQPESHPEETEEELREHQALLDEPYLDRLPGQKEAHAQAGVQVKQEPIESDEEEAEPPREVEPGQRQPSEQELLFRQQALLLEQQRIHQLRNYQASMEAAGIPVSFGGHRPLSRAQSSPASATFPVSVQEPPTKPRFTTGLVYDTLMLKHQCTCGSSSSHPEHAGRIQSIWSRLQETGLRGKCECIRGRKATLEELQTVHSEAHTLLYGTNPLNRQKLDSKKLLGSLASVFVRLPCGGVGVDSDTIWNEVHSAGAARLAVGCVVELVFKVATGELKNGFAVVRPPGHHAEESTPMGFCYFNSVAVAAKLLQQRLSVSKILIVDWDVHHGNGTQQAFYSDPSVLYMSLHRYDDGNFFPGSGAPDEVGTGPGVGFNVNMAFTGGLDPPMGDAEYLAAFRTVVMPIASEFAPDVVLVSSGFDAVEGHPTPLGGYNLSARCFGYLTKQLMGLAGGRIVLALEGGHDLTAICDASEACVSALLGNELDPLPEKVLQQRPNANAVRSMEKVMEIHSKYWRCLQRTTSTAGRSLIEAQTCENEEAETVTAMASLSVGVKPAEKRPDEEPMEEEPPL
Sequence of Histone deacetylase 2 (Q92769 whole entry, the tested form may be a part): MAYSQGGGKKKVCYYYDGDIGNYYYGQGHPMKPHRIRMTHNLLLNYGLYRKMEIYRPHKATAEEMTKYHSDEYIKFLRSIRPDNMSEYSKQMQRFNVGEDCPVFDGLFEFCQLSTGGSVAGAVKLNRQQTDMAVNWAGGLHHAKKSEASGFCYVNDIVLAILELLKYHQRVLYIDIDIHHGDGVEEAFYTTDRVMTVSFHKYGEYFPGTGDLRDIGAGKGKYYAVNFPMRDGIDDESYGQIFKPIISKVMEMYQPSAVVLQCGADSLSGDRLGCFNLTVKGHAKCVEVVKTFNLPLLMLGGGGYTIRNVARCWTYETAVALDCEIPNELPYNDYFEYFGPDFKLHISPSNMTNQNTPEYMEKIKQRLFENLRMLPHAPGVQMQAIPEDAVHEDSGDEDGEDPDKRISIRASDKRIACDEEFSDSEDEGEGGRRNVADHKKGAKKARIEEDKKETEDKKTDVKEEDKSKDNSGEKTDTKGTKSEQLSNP

Consider `CC(C)(C(=O)Nc1ccc(C(=O)Nc2ccc(F)cc2N)cc1)c1ccccc1`, for which the inhibition in data set [1] is 0%; in data set [4], 87%; in [5], “Dose-dependent effect”; in data set [9], 5%; in [10] it was 0%; in data set [11] it was 4%. Further, the inhibition entry in data set [13] is “Dose-dependent effect”. For the same compound, the IC50 in data set [2] was 500 to 1000 nM; in data set [3], not below 10 µM; in data set [7] it was not below 10 µM; in data set [8], more than 10 µM. Besides, the inhibition result in [6] is “Active”. The Activity entry in data set [12] is on record as “Non-Toxic”.
